ChEMBL document CHEMBL1255300, “Pharmacodynamics of the antibacterial effect and emergence of resistance to tomopenem, formerly RO4908463/CS-023, in an in vitro pharmacokinetic model of Staphylococcus aureus infection” (Antimicrob Agents Chemother, 2008)

Assays:
Assay type in all cases: functional
Staphylococcus aureus [1] = assay: Antibacterial activity against methicillin-resistant Staphylococcus aureus 33922 infected in in vitro pharmacokinetic model assessed as time required to 99% killing at 3 mg/ml using 10^6 CFU/ml inoculum
Staphylococcus aureus [2] = assay: Antibacterial activity against methicillin-resistant Staphylococcus aureus 33827 infected in in vitro pharmacokinetic model assessed as time required to 99% killing at 3 mg/ml using 10^6 CFU/ml inoculum
Staphylococcus aureus [3] = assay: Antibacterial activity against methicillin-resistant Staphylococcus aureus 33815 infected in in vitro pharmacokinetic model assessed as time required to 99% killing at 3 mg/ml using 10^6 CFU/ml inoculum
Summary of the method: (§1)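 Single-compartment model in 10% MHB at 37°C with 10^6 CFU/ml inoculum. Log change in count from time 0 and times to 99%/99.9% kill from serial spiral-plate counts; at least triplicate.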

Staphylococcus aureus [4] = assay: Antibacterial activity against methicillin-resistant Staphylococcus aureus 33922 infected in in vitro pharmacokinetic model assessed as reduction in viable count at 3 mg/ml after 12 hrs using 10^6 CFU/ml inoculum
Staphylococcus aureus [5] = assay: Antibacterial activity against methicillin-resistant Staphylococcus aureus 33827 infected in in vitro pharmacokinetic model assessed as reduction in viable count at 3 mg/ml after 12 hrs using 10^6 CFU/ml inoculum
Staphylococcus aureus [6] = assay: Antibacterial activity against methicillin-resistant Staphylococcus aureus 33815 infected in in vitro pharmacokinetic model assessed as reduction in viable count at 3 mg/ml after 12 hrs using 10^6 CFU/ml inoculum; summary of the method: as §1
Staphylococcus aureus [7] = assay: Antibacterial activity against methicillin-resistant Staphylococcus aureus 33922 infected in in vitro pharmacokinetic model assessed as reduction in viable count at 3 mg/ml after 24 hrs using 10^6 CFU/ml inoculum
Staphylococcus aureus [8] = assay: Antibacterial activity against methicillin-resistant Staphylococcus aureus 33827 infected in in vitro pharmacokinetic model assessed as reduction in viable count at 3 mg/ml after 24 hrs using 10^6 CFU/ml inoculum
Staphylococcus aureus [9] = assay: Antibacterial activity against methicillin-resistant Staphylococcus aureus 33815 infected in in vitro pharmacokinetic model assessed as reduction in viable count at 3 mg/ml after 24 hrs using 10^6 CFU/ml inoculum; summary of the method: as §1
Staphylococcus aureus [10] = assay: Antibacterial activity against methicillin-resistant Staphylococcus aureus 33922 infected in in vitro pharmacokinetic model assessed as reduction in viable count at 3 mg/ml after 36 hrs using 10^6 CFU/ml inoculum
Staphylococcus aureus [11] = assay: Antibacterial activity against methicillin-resistant Staphylococcus aureus 33827 infected in in vitro pharmacokinetic model assessed as reduction in viable count at 3 mg/ml after 36 hrs using 10^6 CFU/ml inoculum
Staphylococcus aureus [12] = assay: Antibacterial activity against methicillin-resistant Staphylococcus aureus 33815 infected in in vitro pharmacokinetic model assessed as reduction in viable count at 3 mg/ml after 36 hrs using 10^6 CFU/ml inoculum; summary of the method: as §1
Staphylococcus aureus [13] = assay: Antibacterial activity against methicillin-resistant Staphylococcus aureus 33922 infected in in vitro pharmacokinetic model assessed as reduction in viable count at 3 mg/ml after 48 hrs using 10^6 CFU/ml inoculum
Staphylococcus aureus [14] = assay: Antibacterial activity against methicillin-resistant Staphylococcus aureus 33827 infected in in vitro pharmacokinetic model assessed as reduction in viable count at 3 mg/ml after 48 hrs using 10^6 CFU/ml inoculum
Staphylococcus aureus [15] = assay: Antibacterial activity against methicillin-resistant Staphylococcus aureus 33815 infected in in vitro pharmacokinetic model assessed as reduction in viable count at 3 mg/ml after 48 hrs using 10^6 CFU/ml inoculum; summary of the method: as §1
Staphylococcus aureus [16] = assay: Antibacterial activity against methicillin-resistant Staphylococcus aureus 33922 infected in in vitro pharmacokinetic model assessed as time required to 99.9% killing at 3 mg/ml using 10^6 CFU/ml inoculum
Staphylococcus aureus [17] = assay: Antibacterial activity against methicillin-resistant Staphylococcus aureus 33827 infected in in vitro pharmacokinetic model assessed as time required to 99.9% killing at 3 mg/ml using 10^6 CFU/ml inoculum
Staphylococcus aureus [18] = assay: Antibacterial activity against methicillin-resistant Staphylococcus aureus 33815 infected in in vitro pharmacokinetic model assessed as time required to 99.9% killing at 3 mg/ml using 10^6 CFU/ml inoculum; summary of the method: as §1
Staphylococcus aureus [19] = assay: AUBKC (0 to 24 hrs) in methicillin-resistant Staphylococcus aureus 33922 infected in in vitro pharmacokinetic model at 3 mg/ml using 10^6 CFU/ml inoculum
Summary of the method: (§2)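 Run in a single-compartment in vitro PK model at 37°C in 10% MHB, flow 47.9 ml/h, 10^6 CFU/ml inoculum. Viable counts over 48 h. AUBKC 0-24 and 0-48 h by log-linear trapezoidal rule, at least triplicate.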

Staphylococcus aureus [20] = assay: AUBKC (0 to 24 hrs) in methicillin-resistant Staphylococcus aureus 33827 infected in in vitro pharmacokinetic model at 3 mg/ml using 10^6 CFU/ml inoculum; summary of the method: as §2
Staphylococcus aureus [21] = assay: AUBKC (0 to 24 hrs) in methicillin-resistant Staphylococcus aureus 33815 infected in in vitro pharmacokinetic model at 3 mg/ml using 10^6 CFU/ml inoculum; summary of the method: as §2
Staphylococcus aureus [22] = assay: AUBKC (0 to 48 hrs) in methicillin-resistant Staphylococcus aureus 33922 infected in in vitro pharmacokinetic model at 3 mg/ml using 10^6 CFU/ml inoculum; summary of the method: as §2
Staphylococcus aureus [23] = assay: AUBKC (0 to 48 hrs) in methicillin-resistant Staphylococcus aureus 33827 infected in in vitro pharmacokinetic model at 3 mg/ml using 10^6 CFU/ml inoculum; summary of the method: as §2
Staphylococcus aureus [24] = assay: AUBKC (0 to 48 hrs) in methicillin-resistant Staphylococcus aureus 33815 infected in in vitro pharmacokinetic model at 3 mg/ml using 10^6 CFU/ml inoculum; summary of the method: as §2

CN[C@H](CC(C)C)C(=O)N[C@H]1C(=O)N[C@@H](CC(N)=O)C(=O)N[C@H]2C(=O)N[C@H]3C(=O)N[C@H](C(=O)N[C@H](C(=O)O)c4cc(O)cc(O)c4-c4cc3ccc4O)[C@H](O)c3ccc(c(Cl)c3)Oc3cc2cc(c3O[C@@H]2O[C@H](CO)[C@@H](O)[C@H](O)[C@H]2O[C@H]2C[C@](C)(N)[C@H](O)[C@H](C)O2)Oc2ccc(cc2Cl)[C@H]1O [VANCOMYCIN]
Time (Staphylococcus aureus [1]): 12 h
Time (Staphylococcus aureus [2]): 24 h
Time (Staphylococcus aureus [3]): 12 h
log10CFU/ml (Staphylococcus aureus [4]): 2.2
log10CFU/ml (Staphylococcus aureus [5]): 1.8
log10CFU/ml (Staphylococcus aureus [6]): 3.3
log10CFU/ml (Staphylococcus aureus [7]): 2.6
log10CFU/ml (Staphylococcus aureus [8]): 3.2
log10CFU/ml (Staphylococcus aureus [9]): 2
log10CFU/ml (Staphylococcus aureus [10]): 3
log10CFU/ml (Staphylococcus aureus [11]): 4
log10CFU/ml (Staphylococcus aureus [12]): 1.7
log10CFU/ml (Staphylococcus aureus [13]): 2.9
log10CFU/ml (Staphylococcus aureus [14]): 4.2
log10CFU/ml (Staphylococcus aureus [15]): 1.6
Time (Staphylococcus aureus [16]): >48 h
Time (Staphylococcus aureus [17]): 24 h
Time (Staphylococcus aureus [18]): 12 h
AUBC (Staphylococcus aureus [19]): 54.8 log10CFU/ml.hr
AUBC (Staphylococcus aureus [20]): 56.7 log10CFU/ml.hr
AUBC (Staphylococcus aureus [21]): 46.2 log10CFU/ml.hr
AUBC (Staphylococcus aureus [22]): 80.1 log10CFU/ml.hr
AUBC (Staphylococcus aureus [23]): 61.9 log10CFU/ml.hr
AUBC (Staphylococcus aureus [24]): 97.4 log10CFU/ml.hr
